ABCG2 block: ABCG2 efflux pump inhibitors, primary screen, multiplex with ABCB1, IgMXP3 cells, flow cytometry | Broad substrate specificity ATP-binding cassette transporter ABCG2 (Homo sapiens), Q9UNQ0 | JC-1 efflux | inhibition, % at 6.6 µM | 0.1% of 190,000 active | AID 1325, 2008;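 active means inhibition above 80%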;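 further: 0% = DMSO and 100% = nicardipine control wells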
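Measure – % inhibition of efflux relative to nicardipine and DMSO · Test system – ABCG2 IgMXP3 and barcoded ABCB1 CCRF-Adr cell mix · Control set – nicardipine as high control, DMSO as low control · Compound – one concentration, 6.6 µM final · Signal – flow cytometry of retained JC-1 fluorescence · Timing – 10 min exposure at 25 °C with rotation, no wash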
FLuc act counter: FLuc activators, initial screening, artefact control for FLuc-dependent activation tests, biochemical, ATPlite luminescence. activation factor at 10 µM. 200,000 tested, under 10 active. Luciferin 4-monooxygenase (Photinus pyralis), P08659. ATPlite luciferase biochemical, 10 min; 0 = ATP-free wells, 1 = DMSO control;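 active means luciferase activation factor, scaled between plate controls, of at least 2 with compound at 10 µM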
Target sequence (P08659 whole entry, looked up): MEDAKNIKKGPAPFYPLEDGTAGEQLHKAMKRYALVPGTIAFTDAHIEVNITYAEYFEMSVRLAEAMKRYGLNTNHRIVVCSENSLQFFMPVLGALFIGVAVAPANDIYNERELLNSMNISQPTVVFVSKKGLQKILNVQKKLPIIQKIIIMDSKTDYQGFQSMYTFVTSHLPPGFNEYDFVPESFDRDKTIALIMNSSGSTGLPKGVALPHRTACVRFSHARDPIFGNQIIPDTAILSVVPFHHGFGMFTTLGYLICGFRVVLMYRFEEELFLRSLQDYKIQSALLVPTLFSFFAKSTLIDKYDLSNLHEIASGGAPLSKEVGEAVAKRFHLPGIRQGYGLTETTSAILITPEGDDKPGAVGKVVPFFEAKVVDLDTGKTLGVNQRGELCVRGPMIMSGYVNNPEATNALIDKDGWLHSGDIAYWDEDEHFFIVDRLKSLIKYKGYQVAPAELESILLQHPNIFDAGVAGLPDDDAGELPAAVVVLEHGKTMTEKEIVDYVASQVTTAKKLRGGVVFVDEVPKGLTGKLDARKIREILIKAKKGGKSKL
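Material: luciferase plus luciferin reagent, cell-free. Medium: PBS buffer for ATP. Also added: ATP substrate, dispensed from a 10.24 µM working solution in PBS. Doses: test compounds dosed from 2 mM stocks in 100% DMSO. Incubation: 10 min post-reagent at room temperature. Technique: light output (luminescence). Read-out basis: luminescence gain marking luciferase activators.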
Measles CPE: compounds protecting cells from measles virus cytopathic effect, primary screen, measles RdRp inhibitor project, single point, MLSMR library, absorbance; 1.5% of 140,000 active; protection (pct of control), % at 4 µM; Measles virus-infected cells, CPE protection; in the data active means protection mostly above about 24%, no sharp cut-off; inactive means mostly below about 26%
FLuc inhib CS: firefly luciferase enzyme inhibitors, primary screen, artefact control for luciferase-based inhibitor screens, biochemical, luminescence, ATPLite. inhibition, % at 10 µM. Luciferin 4-monooxygenase (Photinus pyralis), P08659. 10 min. 1.5% of 200,000 active;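 active means inhibition above about 50% when tested at 10 µM, limit read from the data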
ABCB1 inh: ABCB1 efflux pump inhibitors, primary screen, cell-based, multiplex, flow cytometry, ABCG2 counter-screen. ATP-dependent translocase ABCB1 (Homo sapiens), P08183. CCRF-Adr cells, JC-1 efflux. inhibition, % at 6.6 µM. 0.067% of 190,000 active; in the data active means inhibition above about 40%;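 further: 0% = vehicle and 100% = reference inhibitor; higher value means more JC-1 retained so stronger ABCB1 efflux block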
DTT redox prof: compounds producing H2O2 with reducing agent – biochemical, NIH compound library profiling, artefact control for MLSCN library redox annotation, primary screen. 0.03% of 200,000 active. DTT-dependent redox cycling H2O2, phenol red/HRP absorbance; 100% = 100 µM peroxide control, 0% = buffer. AID 878, 2007. activation, % at 10 µM;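 active means activation of at least 50% relative to the plate's high and low controls in the primary single-dose screen; inactive means activation below 50%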;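 further: compound incubated with DTT at 0.8 mM final as the reducing agent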
Starred values were filed as active, the others as inactive. In the library only some 2.7% were active in any assay of this set; here they are far more common.

How did CCOC(=O)c1ccc(Nc2ncnc3nc[nH]c23)cc1 do in these assays?
ABCG2 block: 4; FLuc act counter: 0.5; Measles CPE: 35; FLuc inhib CS: 50*; ABCB1 inh: 0; DTT redox prof: -2

How did Cc1ccc(NS(=O)(=O)c2ccc(CCC(=O)NCCCOC(C)C)cc2)cc1 do in these assays?
ABCG2 block: 11; FLuc act counter: 1; Measles CPE: 25*; FLuc inhib CS: -2; ABCB1 inh: 1; DTT redox prof: 0

What do the screens show for `COc1ccc(C2C(C(N)=O)=C(C)Nc3nc(-c4ccccc4Cl)nn32)c(OC)c1` (configuration not stated)?
ABCG2 block: 2; FLuc act counter: 1.1; Measles CPE: 19; FLuc inhib CS: -6; ABCB1 inh: 0; DTT redox prof: -1

What do the screens show for `COc1ccc(C(=O)Nc2ccc(/C(C)=N/NC(=O)c3ccccc3O)cc2)cc1OC`?
ABCG2 block: 8; FLuc act counter: 0.9; Measles CPE: 45*; FLuc inhib CS: 13; ABCB1 inh: 0; DTT redox prof: 0

What do the screens show for `CCS/C(N)=N/N=C/c1cc(C)ccc1O`?
ABCG2 block: 3; FLuc act counter: 0.1; Measles CPE: 4; FLuc inhib CS: 90*; ABCB1 inh: 0; DTT redox prof: 0

How did Cc1ccc(CNC(=O)Cn2c(=O)oc3ccccc32)o1 do in these assays?
ABCG2 block: 5; FLuc act counter: 1.1; Measles CPE: 5; FLuc inhib CS: -8; ABCB1 inh: 1; DTT redox prof: 2

Results for CCc1ccccc1NS(=O)(=O)c1ccc2c(c1)NC(=O)CC(=O)N2 ?
ABCG2 block: 6; FLuc act counter: 1; Measles CPE: 37*; FLuc inhib CS: -3; ABCB1 inh: 1; DTT redox prof: 0

How did CCOc1cc(NC(=S)NCC2CCCO2)c(OCC)cc1NC(=O)c1ccccc1F (configuration not stated) do in these assays?
ABCG2 block: 4; FLuc act counter: 1.1; FLuc inhib CS: -5; ABCB1 inh: 2; DTT redox prof: -2

What do the screens show for `CCOc1ccc(N(CC(=O)Nc2ccc(OC)cc2)S(C)(=O)=O)cc1`?
ABCG2 block: 4; FLuc act counter: 1; Measles CPE: 48*; FLuc inhib CS: -2; ABCB1 inh: 1; DTT redox prof: 2

What do the screens show for `CCCCCn1c(Sc2ncccn2)nc2c1c(=O)[nH]c(=O)n2C`?
ABCG2 block: 0; FLuc act counter: 1.1; Measles CPE: 38*; FLuc inhib CS: -8; ABCB1 inh: 0; DTT redox prof: 1

Results for Cc1ccc(CNC(=O)C(Cc2ccccc2)NS(=O)(=O)c2ccc(Br)s2)cc1 (configuration not stated) ?
ABCG2 block: 3; FLuc act counter: 1.1; Measles CPE: 9; FLuc inhib CS: -6; ABCB1 inh: 6; DTT redox prof: 0

How did Cc1ccc(NC(=O)C2C3C=CC4(CN(Cc5cccnc5)C(=O)C24)O3)cc1 (configuration not stated) do in these assays?
ABCG2 block: -3; FLuc act counter: 1.1; Measles CPE: 5; FLuc inhib CS: -7; ABCB1 inh: -3; DTT redox prof: -2

Results for OCCc1ccc(-c2ccc(Cl)cc2)o1 ?
ABCG2 block: 12; FLuc act counter: 1; Measles CPE: 37*; FLuc inhib CS: 2; ABCB1 inh: 1; DTT redox prof: 1

Results for COc1ccc(-c2nsc3c(N4CCN(S(=O)(=O)c5ccccc5)CC4)ncnc23)cc1 ?
FLuc act counter: 1; FLuc inhib CS: -4

Results for O=C(COC(=O)c1cccnc1Cl)c1ccc(OC(F)F)cc1 ?
ABCG2 block: 5; FLuc act counter: 0.5; FLuc inhib CS: 54*; ABCB1 inh: 0; DTT redox prof: 0
